In ChEMBL document CHEMBL4266019, “Discovery and Structure-Activity-Relationship Study of N-Alkyl-5-hydroxypyrimidinone Carboxamides as Novel Antitubercular Agents Targeting Decaprenylphosphoryl-β-d-ribose 2'-Oxidase” (J Med Chem, 2018):
Values after ≈ are worked out from the molar mass of the structure shown. Active and inactive are the calls of the source. No cut-off for these calls is given here.

How the values were obtained:
HepG2 [1] = assay: Cytotoxicity against human HepG2 cells in presence of galactose; assay type: cell-based
How it was run: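 HepG2 cells tested in DMEM/10% FBS containing galactose.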

HepG2 [2] = assay: Cytotoxicity against human HepG2 cells in presence of glucose; assay type: cell-based
How it was run: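 HepG2 cells tested in DMEM/10% FBS supplemented with glucose.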

[3] = system: Mycobacterium tuberculosis; assay: Antitubercular activity against Mycobacterium tuberculosis H37Rv after 7 to 14 days in presence of GAST medium by two fold serial dilution method; assay type: functional
How it was run: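 MIC in GAST (glycerol/alanine/salts/Tween 80 defined medium), strain H37Rv; screening hits tested as duplicate 12-point MIC determinations with MgCl2 at 0.06, 6 or 60 mM.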

[4] = system: Mycobacterium tuberculosis; assay: Bactericidal activity against Mycobacterium tuberculosis H37Rv under anaerobic condition at 1 to 50 fold MIC after 7 days; assay type: functional, organism-based
How it was run: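 Anaerobic H37Rv from the self-generated oxygen-depletion (Wayne) model exposed to 1×, 5×, 10×, 20× and 50× MIC in an anaerobic chamber for 7 days. CFU counted on 7H11/OADC plates.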

[5] = system: Mycobacterium tuberculosis; assay: Antitubercular activity against Mycobacterium tuberculosis H37Rv assessed as induction of DNA damage by precA-LUX/pradA-LUX reporter-gene assay; assay type: functional, organism-based
How it was run: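 DNA-damage read-out: induction of the recA and radA promoters measured as luminescence in H37Rv precA-LUX and pradA-LUX reporter strains.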

[6] = system: Mycobacterium tuberculosis; assay: Bactericidal activity against Mycobacterium tuberculosis H37Rv under aerobic condition after 7 days; assay type: functional, organism-based
How it was run: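 Log-phase H37Rv (OD650 0.2) diluted 1000-fold in 7H9/ADC and exposed to 1×, 5×, 10×, 20× and 50× MIC in duplicate. Sampled at days 1, 2, 4 and 7; CFU counted on 7H11/OADC plates.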

[7] = biological target: T1, Decaprenylphosphoryl-beta-D-ribose oxidase (Mycobacterium tuberculosis (strain ATCC 25618 / H37Rv)) (UniProt P9WJF1); assay: Inhibition of DprE1 in Mycobacterium tuberculosis H37Rv assessed as bacterial growth inhibition after 4 weeks
T1 sequence (whole entry): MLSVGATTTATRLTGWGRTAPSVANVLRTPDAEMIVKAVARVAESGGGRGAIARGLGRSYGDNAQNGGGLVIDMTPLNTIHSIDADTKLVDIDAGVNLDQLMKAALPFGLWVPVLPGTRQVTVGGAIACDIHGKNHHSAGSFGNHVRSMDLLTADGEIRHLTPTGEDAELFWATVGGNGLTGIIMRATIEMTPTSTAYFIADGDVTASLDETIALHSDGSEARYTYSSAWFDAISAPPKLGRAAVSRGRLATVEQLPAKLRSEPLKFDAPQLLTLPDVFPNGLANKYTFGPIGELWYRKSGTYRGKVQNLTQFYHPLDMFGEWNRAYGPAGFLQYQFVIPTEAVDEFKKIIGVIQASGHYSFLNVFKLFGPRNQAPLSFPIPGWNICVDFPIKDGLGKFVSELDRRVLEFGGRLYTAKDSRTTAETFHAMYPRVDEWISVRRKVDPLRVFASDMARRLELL

Row | Structure (SMILES) | IC50 (HepG2 [1]) | IC50 (HepG2 [2]) | further results
1 | O=C(NCc1ccccc1)c1nc(Cc2ccccc2C(F)(F)F)[nH]c(=O)c1O | > 100 µM | > 100 µM | 
2 | Cn1c(Cc2ccccc2C(F)(F)F)nc(C(=O)NCc2ccc(F)cc2)c(O)c1=O | > 100 µM | > 100 µM | 
3 | Cn1c(Cc2ccccc2C(F)(F)F)nc(C(=O)NCc2ccccc2)c(O)c1=O | > 100 µM | > 100 µM | MIC [3]: 0.4 to 0.59 µM; Activity [4]: inactive; Activity [5]: inactive; Activity [6]: Dose-dependent effect; MIC [7]: 3.13 µM (≈ 1.31 µg/mL)
4 | CN(Cc1ccccc1)C(=O)c1nc(Cc2ccccc2C(F)(F)F)n(C)c(=O)c1O | > 100 µM | > 100 µM | 
5 | Cn1c(Cc2ccccc2)nc(C(=O)NCc2ccccc2)c(O)c1=O | > 100 µM | > 100 µM | 
6 | Cn1c(Cc2ccccc2C(F)(F)F)nc(C(=O)NCc2cccnc2)c(O)c1=O | > 100 µM | > 100 µM | 
7 | COc1c(C(=O)NCc2ccccc2)nc(Cc2ccccc2C(F)(F)F)n(C)c1=O | > 100 µM | > 100 µM | 
8 | Cn1c(Cc2ccccc2C(F)(F)F)nc(C(=O)NCc2ccc3c(c2)OCO3)c(O)c1=O | > 100 µM | > 100 µM | 
9 | CCn1c(Cc2ccccc2C(F)(F)F)nc(C(=O)NCc2ccccc2)c(O)c1=O | > 100 µM | > 100 µM | 
10 | CC(c1ccccc1C(F)(F)F)c1nc(C(=O)NCc2ccccc2)c(O)c(=O)n1C (configuration not stated) | > 100 µM | > 100 µM | 
11 | Cn1c(Cc2ccccc2C(F)(F)F)nc(C(=O)NCc2ccccc2F)c(O)c1=O | > 100 µM | > 100 µM | 
12 | Cn1c(Cc2ccccc2C(F)(F)F)nc(C(=O)NCC2CCCCC2)c(O)c1=O | > 100 µM | > 100 µM | 
13 | CC(NC(=O)c1nc(Cc2ccccc2C(F)(F)F)n(C)c(=O)c1O)c1ccccc1 (configuration not stated) | > 100 µM | > 100 µM | 
14 | Cn1c(Cc2ccccc2C(F)(F)F)nc(C(=O)Nc2ccccc2)c(O)c1=O | > 100 µM | > 100 µM | 
15 | Cn1c(Cc2ccccc2C(F)(F)F)nc(C(=O)CCc2ccccc2)c(O)c1=O | > 100 µM | > 100 µM | 
16 | Cn1c(Cc2ccccc2C(F)(F)F)nc(C(=O)NCc2ccccn2)c(O)c1=O | > 100 µM | > 100 µM | 
